The text below walks through data of publication PMC11463018 (Journal of Enzyme Inhibition and Medicinal Chemistry, 2024).

Series [1] deals with HDAC4 (Homo sapiens, UniProt P56524). Kind of series: In vitro HDAC enzyme assay. It is filed as biochemical.
For series [2], the system named is RPMI-8226. Kind of series: NCI-60 screening, RPMI-8226. It is filed as cell-based. The conditions noted are these: Homo sapiens, RPMI-8226, read-out: GI50, RPMI-8226.
Series [3] deals with JAK1 (Homo sapiens, UniProt P23458). Kind of series: Kinase inhibition assay. The format is biochemical.
The subject of series [4] is MALME-3M. Kind of series: NCI-60 screening, MALME-3M. It is filed as cell-based. The note with it: Homo sapiens, read-out: GI50, MALME-3M.
Series [5] relates to SK-MEL-28. Kind of series: NCI-60 screening, SK-MEL-28. It is filed as cell-based. The note with it: Homo sapiens, SK-MEL-28, read-out: GI50, SK-MEL-28.
Series [6] concerns OVCAR-3. Description: NCI-60 screening, OVCAR-3. The format is cell-based. The conditions noted are these: Homo sapiens, OVCAR-3, read-out: GI50, OVCAR-3.
The target in series [7] is HDAC7 (Homo sapiens, UniProt Q8WUI4). Description: In vitro HDAC enzyme assay. It is filed as biochemical.
Series [8] relates to LOX IMVI. Kind of series: NCI-60 screening, LOX IMVI. The format is cell-based. The note with it: Homo sapiens, read-out: GI50, LOX IMVI.
Series [9] has as its system MDA-MB-231. Kind of series: cells. The format is cell-based. The note with it: Homo sapiens, MDA-MB-231, read-out: Antiproliferative effect IC50, MDA-MB-231.
In series [10] the test system is SK-MEL-2. Kind of series: NCI-60 screening, SK-MEL-2. The conditions noted are these: Homo sapiens, SK-MEL-2, read-out: GI50, SK-MEL-2. The format is cell-based.
Series [11] concerns the target TYK2 (Homo sapiens, UniProt P29597). Description: Kinase inhibition assay. The format is biochemical.
Series [12] deals with HDAC3 (Homo sapiens, UniProt O15379). Description: In vitro HDAC enzyme assay. The format is biochemical.
The target in series [13] is HDAC1 (Homo sapiens, UniProt Q13547). Description: In vitro HDAC enzyme assay. The format is biochemical.
Series [14] concerns HL60. Kind of series: NCI-60 screening, HL60. The conditions noted are these: Homo sapiens, HL-60, read-out: GI50, HL60. It is filed as cell-based.
Series [15] deals with HS 578 T. Kind of series: NCI-60 screening, HS 578 T. It is filed as cell-based. The note with it: Homo sapiens, read-out: GI50, HS 578 T.
For series [16], the system named is A549/ATCC. Description: NCI-60 screening, A549/ATCC. The format is cell-based. The note with it: Homo sapiens, A549, read-out: GI50, A549/ATCC.
The subject of series [17] is RPMI-8226. Kind of series: cells. It is filed as cell-based. The conditions noted are these: Homo sapiens, RPMI-8226, read-out: Antiproliferative effect IC50, RPMI-8226.
Series [18] can be described thus: Microsomal stability assay. It is filed as in vitro ADME. The note with it: human, human liver microsomes, pH 7.4. The procedure, abridged: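 Human liver microsomes at 0.8 mg/mL, with magnesium chloride and potassium phosphate buffer (pH 7.4), incubated with test compound at 0.5 μM. Mix prewarmed 5 min at 37 °C, then started with NADPH. Stopped at 0, 5, 10, 15, 30, 60 or 90 min with ice-cold ethyl acetate, spun 4000 rpm for 10 min at 4 °C. Supernatant analysed by LC-MS/MS and half-life determined.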

A value given as a limit tells only on which side of the number the result lay.

In general, IC50 refers to the midpoint of a concentration-inhibition curve. The term half-life denotes how long it takes for the measured level to halve. Read a low half-life as fast loss.

Sequence of HDAC4 (P56524 whole entry): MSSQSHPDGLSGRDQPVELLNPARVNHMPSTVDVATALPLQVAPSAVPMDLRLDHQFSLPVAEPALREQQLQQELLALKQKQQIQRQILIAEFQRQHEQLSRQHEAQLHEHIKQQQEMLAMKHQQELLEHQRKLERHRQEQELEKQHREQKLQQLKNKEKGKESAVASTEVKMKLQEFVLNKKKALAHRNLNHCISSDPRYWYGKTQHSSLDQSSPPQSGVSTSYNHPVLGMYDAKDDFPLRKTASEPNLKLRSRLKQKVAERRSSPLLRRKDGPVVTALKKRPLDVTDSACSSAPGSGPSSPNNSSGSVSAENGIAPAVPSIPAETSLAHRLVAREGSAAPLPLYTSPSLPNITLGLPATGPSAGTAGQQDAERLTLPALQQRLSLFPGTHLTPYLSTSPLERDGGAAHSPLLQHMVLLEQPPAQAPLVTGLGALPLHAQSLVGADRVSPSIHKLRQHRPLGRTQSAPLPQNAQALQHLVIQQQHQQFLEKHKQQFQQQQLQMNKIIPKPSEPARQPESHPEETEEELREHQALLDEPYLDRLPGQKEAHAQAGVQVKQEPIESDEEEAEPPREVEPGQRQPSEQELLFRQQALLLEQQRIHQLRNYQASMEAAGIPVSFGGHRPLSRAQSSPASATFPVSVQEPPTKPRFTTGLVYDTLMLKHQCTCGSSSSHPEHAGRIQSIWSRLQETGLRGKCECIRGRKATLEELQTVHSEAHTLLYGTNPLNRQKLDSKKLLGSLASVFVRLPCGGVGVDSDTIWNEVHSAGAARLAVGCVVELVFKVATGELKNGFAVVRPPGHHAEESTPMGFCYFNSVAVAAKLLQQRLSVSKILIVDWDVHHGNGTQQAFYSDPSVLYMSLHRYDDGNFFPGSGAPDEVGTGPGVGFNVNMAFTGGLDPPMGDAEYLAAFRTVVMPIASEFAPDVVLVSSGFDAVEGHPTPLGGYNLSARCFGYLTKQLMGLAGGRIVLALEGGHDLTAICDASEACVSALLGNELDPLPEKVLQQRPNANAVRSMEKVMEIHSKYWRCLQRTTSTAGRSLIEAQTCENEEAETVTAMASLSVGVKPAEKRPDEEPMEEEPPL
Sequence of HDAC1 (Q13547 whole entry): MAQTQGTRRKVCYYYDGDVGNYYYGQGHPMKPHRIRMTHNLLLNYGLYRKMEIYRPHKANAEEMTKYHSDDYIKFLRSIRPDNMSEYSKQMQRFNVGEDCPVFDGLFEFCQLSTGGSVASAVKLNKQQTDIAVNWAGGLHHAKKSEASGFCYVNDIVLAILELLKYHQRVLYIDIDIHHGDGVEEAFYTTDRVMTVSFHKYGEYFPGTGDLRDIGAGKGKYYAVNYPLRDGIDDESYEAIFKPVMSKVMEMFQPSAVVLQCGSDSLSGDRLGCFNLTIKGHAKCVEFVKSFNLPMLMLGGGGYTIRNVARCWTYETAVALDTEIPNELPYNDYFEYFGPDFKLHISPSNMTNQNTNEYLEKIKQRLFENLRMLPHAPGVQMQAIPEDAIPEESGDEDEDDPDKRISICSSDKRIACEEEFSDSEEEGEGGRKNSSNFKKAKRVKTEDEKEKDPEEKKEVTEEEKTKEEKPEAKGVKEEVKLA
Sequence of HDAC3 (O15379 whole entry): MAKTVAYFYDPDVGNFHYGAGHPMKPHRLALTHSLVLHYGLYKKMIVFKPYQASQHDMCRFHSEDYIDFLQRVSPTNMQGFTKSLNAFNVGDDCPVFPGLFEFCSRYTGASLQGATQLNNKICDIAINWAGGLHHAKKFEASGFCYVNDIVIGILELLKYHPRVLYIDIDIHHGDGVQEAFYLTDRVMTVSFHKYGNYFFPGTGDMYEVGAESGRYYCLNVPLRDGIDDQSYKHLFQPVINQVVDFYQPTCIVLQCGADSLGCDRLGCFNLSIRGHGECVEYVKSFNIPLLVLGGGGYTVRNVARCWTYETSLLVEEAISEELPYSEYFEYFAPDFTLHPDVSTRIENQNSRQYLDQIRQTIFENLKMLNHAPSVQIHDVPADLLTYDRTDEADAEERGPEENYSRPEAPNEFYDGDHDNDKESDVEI
Sequence of HDAC3 (Q9Y618 395-489 partner limits assumed): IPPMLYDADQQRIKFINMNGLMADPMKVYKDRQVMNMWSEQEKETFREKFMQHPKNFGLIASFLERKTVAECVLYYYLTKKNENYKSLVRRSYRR
Sequence of TYK2 (P29597 whole entry): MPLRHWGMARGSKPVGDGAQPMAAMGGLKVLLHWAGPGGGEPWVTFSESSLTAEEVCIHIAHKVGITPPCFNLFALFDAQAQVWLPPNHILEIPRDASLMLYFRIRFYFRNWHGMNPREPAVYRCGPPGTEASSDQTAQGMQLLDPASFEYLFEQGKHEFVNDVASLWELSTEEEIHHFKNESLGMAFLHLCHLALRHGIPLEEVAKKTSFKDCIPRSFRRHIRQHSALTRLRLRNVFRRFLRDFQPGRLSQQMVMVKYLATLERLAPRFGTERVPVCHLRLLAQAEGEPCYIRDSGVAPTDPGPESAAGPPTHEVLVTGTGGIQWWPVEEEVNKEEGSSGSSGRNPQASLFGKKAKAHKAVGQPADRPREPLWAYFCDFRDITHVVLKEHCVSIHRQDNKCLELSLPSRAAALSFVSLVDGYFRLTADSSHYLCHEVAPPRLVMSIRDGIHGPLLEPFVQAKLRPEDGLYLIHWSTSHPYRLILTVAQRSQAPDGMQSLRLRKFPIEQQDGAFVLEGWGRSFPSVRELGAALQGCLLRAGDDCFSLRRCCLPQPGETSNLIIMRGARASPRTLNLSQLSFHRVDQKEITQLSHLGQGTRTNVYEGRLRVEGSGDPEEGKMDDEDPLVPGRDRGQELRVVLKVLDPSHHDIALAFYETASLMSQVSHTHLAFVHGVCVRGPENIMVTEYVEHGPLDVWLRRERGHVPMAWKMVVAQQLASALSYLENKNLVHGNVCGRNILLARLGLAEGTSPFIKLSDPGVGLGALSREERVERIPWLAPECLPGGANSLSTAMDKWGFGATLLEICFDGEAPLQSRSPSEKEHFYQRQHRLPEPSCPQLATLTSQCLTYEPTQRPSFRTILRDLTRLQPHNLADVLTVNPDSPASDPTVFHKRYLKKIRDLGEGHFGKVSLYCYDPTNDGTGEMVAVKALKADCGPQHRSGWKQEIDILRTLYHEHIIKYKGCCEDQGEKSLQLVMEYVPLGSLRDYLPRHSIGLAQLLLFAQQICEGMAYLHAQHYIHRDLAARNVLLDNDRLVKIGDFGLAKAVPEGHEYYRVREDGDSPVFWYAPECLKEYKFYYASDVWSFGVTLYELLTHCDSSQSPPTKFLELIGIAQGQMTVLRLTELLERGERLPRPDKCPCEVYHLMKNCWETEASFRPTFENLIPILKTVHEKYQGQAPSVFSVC
Sequence of HDAC7 (Q8WUI4 whole entry): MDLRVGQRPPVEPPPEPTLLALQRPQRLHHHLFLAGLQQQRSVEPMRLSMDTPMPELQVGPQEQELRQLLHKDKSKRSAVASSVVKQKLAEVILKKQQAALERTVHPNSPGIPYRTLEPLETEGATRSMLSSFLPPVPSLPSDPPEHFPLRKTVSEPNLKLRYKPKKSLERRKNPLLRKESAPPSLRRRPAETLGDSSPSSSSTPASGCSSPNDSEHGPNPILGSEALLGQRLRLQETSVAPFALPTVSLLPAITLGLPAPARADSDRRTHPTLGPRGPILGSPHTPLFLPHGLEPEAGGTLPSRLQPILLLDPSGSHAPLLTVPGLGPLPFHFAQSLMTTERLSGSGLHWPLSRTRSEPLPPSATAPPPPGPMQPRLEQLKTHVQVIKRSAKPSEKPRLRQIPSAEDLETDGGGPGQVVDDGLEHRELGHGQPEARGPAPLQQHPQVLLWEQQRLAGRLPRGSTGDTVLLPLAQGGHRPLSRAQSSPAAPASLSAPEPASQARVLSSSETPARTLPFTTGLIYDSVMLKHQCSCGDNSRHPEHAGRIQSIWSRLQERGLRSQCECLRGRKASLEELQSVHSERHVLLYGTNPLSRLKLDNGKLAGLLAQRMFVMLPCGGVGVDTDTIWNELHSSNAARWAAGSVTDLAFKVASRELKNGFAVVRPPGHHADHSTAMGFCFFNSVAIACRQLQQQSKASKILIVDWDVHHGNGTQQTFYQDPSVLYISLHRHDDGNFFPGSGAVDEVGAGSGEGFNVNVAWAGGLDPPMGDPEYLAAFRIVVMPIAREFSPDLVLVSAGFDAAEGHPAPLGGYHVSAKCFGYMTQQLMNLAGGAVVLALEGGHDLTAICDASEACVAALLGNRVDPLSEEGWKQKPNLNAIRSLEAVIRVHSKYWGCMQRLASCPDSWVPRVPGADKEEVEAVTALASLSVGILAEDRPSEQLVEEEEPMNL

Take `O=C(NO)c1ccc(CNc2nc3cccc(-c4ccc5c(c4)OCO5)n3n2)cc1` [Compound 19, 4-(((5-(Benzo[d][1, 3]dioxol-5-yl)-[1,2, 4]triazolo[1,5-a]pyridin-2-yl)amino)methyl)-N-hydroxybenzamide]: the IC50 in series [1] was > 50000 nM; in series [3] it was 165 ± 13 nM; in [7] it was 715 ± 33.5 nM; in series [9], 750 ± 30 nM; in [11], 860 ± 33 nM; in series [12] it was 83 ± 2.4 nM. Besides, the half-inhibitory concentration (IC50) came to 25.4 ± 1.2 nM in series [13] and 120 ± 10 nM in series [17]. For the same compound, the “HDAC4 IC50” value in [1] (duplicate, SD <15%) is on record as “no activity”. Moreover, the GI50 in [2] worked out at 100 nM; in series [4], 250 nM; in series [5], 480 nM; in series [6], 420 nM; in [8] it was 690 nM; in series [10], 250 nM. In addition, the GI50 came to 440 nM in [14], 140 nM in [15] and 890 nM in series [16]. For the same compound, the “TYK2 IC50” value in series [11] (duplicate, SD <15%) is listed as “very poor inhibitory activities”. In series [12] (IC50 HDAC3 vs HDAC6), the “Fold weaker on HDAC3 than HDAC6” value is ~19 fold. Besides, the “Fold weaker on HDAC1 than HDAC6” value in series [13] (IC50 HDAC1 vs HDAC6) is given as ~6 fold. This compound also had a half-life at 0.5 μM in series [18] of 14.5 h.
